Assay results from article PMC4161670 (Molecular Psychiatry, 2014).
Bridge positions count the residues as written; N and C are the ends. Ends that are not written are not given here.

Assays:
[1] = cited from earlier work
Dutch APP mice = assay: Serum Aβ after a single injection; assay type: in vivo, mouse; conditions: single i.p. 200 μg kg^-1
5XFAD mice = assay: Serum Aβ after a single injection; assay type: in vivo, mouse
Summary of the method: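 Female 5XFAD mice got a single i.p. injection of test compound or PBS. Serum was drawn before and after injection. Aβ1–42 was measured by sandwich ELISA: 21F12 capture, biotinylated N-terminal detection, streptavidin-alkaline phosphatase and a fluorescent substrate. Samples were diluted twofold to fivefold. Lowest detection level was 1.6 pg ml−1, from a standard curve.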

recombinant BACE1 = recombinant BACE1 (Homo sapiens, UniProt P56817); assay: In vitro BACE1 activity assay; assay type: biochemical
recombinant BACE1, sequence (P56817 46-501, species assumed): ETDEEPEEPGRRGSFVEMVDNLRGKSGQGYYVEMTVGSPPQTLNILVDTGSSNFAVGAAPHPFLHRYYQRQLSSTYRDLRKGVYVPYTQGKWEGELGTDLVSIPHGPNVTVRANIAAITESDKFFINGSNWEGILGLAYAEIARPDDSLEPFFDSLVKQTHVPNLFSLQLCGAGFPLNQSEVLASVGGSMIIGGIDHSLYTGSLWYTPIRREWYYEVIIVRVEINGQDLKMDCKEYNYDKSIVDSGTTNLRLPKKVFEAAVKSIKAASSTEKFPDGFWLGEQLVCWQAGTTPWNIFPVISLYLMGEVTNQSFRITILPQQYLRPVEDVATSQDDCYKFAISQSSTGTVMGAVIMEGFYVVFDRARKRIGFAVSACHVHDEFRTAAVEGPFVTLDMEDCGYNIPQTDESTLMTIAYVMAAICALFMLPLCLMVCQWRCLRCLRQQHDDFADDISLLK

Tg2576 mice = assay: APP processing in brain; assay type: in vivo, mouse; conditions: Tg2576, chronic treatment, western blot 6E10, n = 6 per group
Summary of the method: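 Tg2576 females, 9 months old, given test compound at 200 μg kg−1 i.p. or PBS once daily for 10 weeks; n=6 per group for blots. Brain proteins were fractionated into TBS-soluble, TBS-X and formic acid fractions. Reduced SDS-PAGE and western blot used human APP-specific 6E10. Full-length APP and C99 were quantitated from the TBS-X fraction and sAPP from the TBS-soluble fraction. Mean±s.e.; t-tests.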

[2] = cited from earlier work; remark: listed apart in the source

Substance	passage of the blood-brain barrier (in words) [1]	change of serum Aβ1-40 and Aβ1-42 after one injection (in words) (Dutch APP mice)	change of serum Aβ after i.c.v. versus i.p. injection (in words) (5XFAD mice; single i.c.v. 200 μg kg^-1 vs single i.p. 200 μg kg^-1, P=0.03)	change of serum Aβ1-42 and Aβ1-40 after one injection (in words) (5XFAD mice; single i.p. 200 μg kg^-1)	dose dependence of serum Aβ1-42 change after challenge (in words) (5XFAD mice; single i.p. challenge, Figure 3e)	inhibition of BACE1 activity (recombinant BACE1; purified BACE1, dose-dependent, concentration not given) [%]	level of APP fragment C99 in brain versus controls (in words) (Tg2576 mice)	aggregation (in words) [2]	ability to inhibit BACE1 activity (in words) (recombinant BACE1; purified BACE1, same assay as amylin)
Amylin (KCNTATCATQRLANFLVHSSNNFGAILSSTNVGSNTY; not fully specified (C-terminus, bridges); cysteine pairing not given here; UniProt P10997 34-70, looked up)	passes through the blood–brain barrier (BBB) easily	provoked a surge of Aβ1–40 but not of Aβ1–42 in the blood	much greater surge of Aβ in serum than a peripheral i.p. injection	increased level of Aβ1–42 but not of Aβ1–40 in serum	dose dependent	70	lower levels of the APP processing fragments C99		
Pramlintide (KCNTATCATQRLANFLVHSSNNFGPILPPTNVGSNTY-NH2; disulfide 2-7; chains of the INN, looked up)							did not reduce C99 levels	does not form aggregates	little or no ability to inhibit BACE1 activity
